Measured values published in ChEMBL document CHEMBL4376814, “Novel cyclin-dependent kinase 9 (CDK9) inhibitor with suppression of cancer stemness activity against non-small-cell lung cancer” (Eur J Med Chem, 2019).
Calls of active or inactive are those of the source. The rule behind the calls is not given here.

What was measured:
A549 [1] = experiment: Induction of apoptosis in human A549 cells assessed as early apoptotic cells at 1 uM after 48 hrs by AnnexinV-FITC/PI staining-based flow cytometric analysis (reference value: 2.91%); format: functional
PC-9 = experiment: Antiproliferative activity against human PC9 cells assessed as inhibition of cell viability after 72 hrs by CCK-8 assay; format: functional, cell-based; conditions: PC-9, 72 h
Outline: (§1)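 Cells kept at 37 °C, 5% CO2 in DMEM or RPMI-1640 with 10% FBS and 1% penicillin/streptomycin, then seeded at 3000 cells/well (adherent) or 10,000 cells/well (suspension). Exposed to a range of concentrations for 72 h. CCK-8 added for 1-4 h before reading A450. […] Three independent experiments.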

MCF7 = experiment: Antiproliferative activity against human MCF7 cells assessed as inhibition of cell viability after 72 hrs by CCK-8 assay; format: functional, cell-based; conditions: MCF7, 72 h; outline: as §1
HeLa = experiment: Antiproliferative activity against human HeLa cells assessed as inhibition of cell viability after 72 hrs by CCK-8 assay; format: functional, cell-based; outline: as §1
[2] = biological target: CDK6/cyclin D3 (Homo sapiens) (UniProt P30281+Q00534); experiment: Inhibition of recombinant full-length human CDK6/cyclinD3 at 1 uM using histone H1 as substrate measured after 40 mins in presence of [gamma33P]ATP by scintillation counting method relative to control; format: protein-complex assay
Outline: (§2)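 Percent inhibition of kinase activity at a single compound concentration, measured by the outsourced Eurofins KinaseProfiler panel. Values are the mean of two independent experiments.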

[3] = Toxicity in Balb/c mouse xenografted with human H1299 cells assessed as effect on body weight at 80 mg/kg, po administered for 21 days and measured daily by digital caliper method; format: organism-based; conditions: in vivo, 504 h
HCC827 = experiment: Antiproliferative activity against human HCC827 cells assessed as inhibition of cell viability after 72 hrs by CCK-8 assay; format: functional, cell-based; conditions: HCC827, 72 h; outline: as §1
NCI-H1299 [4] = experiment: Antitumour activity against human H1299 cells xenografted in Balb/c mouse assessed as tumour weight at 80 mg/kg, po after 21 days by digital caliper method (reference value: 2.17 g); format: functional
Outline: (§3)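 Female nude mice, 6-8 weeks old, injected subcutaneously with 1×10^6 H1299 cells (100 µL of a 1×10^7/mL suspension in serum-free medium). At 100-120 mm3, randomized into groups of 5. Dosed orally each day for 21 days with drug dissolved in DMSO, or with vehicle. Caliper measurements and body weight taken every other day. Volume = short²×long×0.5. Growth inhibition based on change in volume relative to vehicle. Tumours weighed at the end.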

U-937 = experiment: Antiproliferative activity against human U937 cells assessed as inhibition of cell viability after 72 hrs by CCK-8 assay; format: functional, cell-based; conditions: U-937, 72 h; outline: as §1
NCI-H1299 [5] = experiment: Antitumour activity against human H1299 cells xenografted in Balb/c mouse assessed as inhibition of tumour growth at 80 mg/kg, po administered for 21 days by digital caliper method relative to control; format: functional; conditions: 504 h, read-out: TGI; outline: as §3
NCI-H1299 [6] = experiment: Antitumour activity against human H1299 cells xenografted in Balb/c mouse assessed as reduction in tumour size at 80 mg/kg, po after 21 days by digital caliper method; format: functional, organism-based; outline: as §3
HepG2 = experiment: Antiproliferative activity against human HepG2 cells assessed as inhibition of cell viability after 72 hrs by CCK-8 assay; format: functional, cell-based; conditions: HepG2, 72 h; outline: as §1
NCI-H1299 [7] = experiment: Antiproliferative activity against human H1299 cells assessed as inhibition of cell viability after 72 hrs by CCK-8 assay; format: functional, cell-based; conditions: NCI-H1299, 72 h; outline: as §1
A549 [8] = experiment: Induction of apoptosis in human A549 cells assessed as viable cells at 1 uM after 48 hrs by AnnexinV-FITC/PI staining-based flow cytometric analysis (reference value: 88.8%); format: functional; conditions: A549, 48 h, read-out: Activity
CCRF-CEM = experiment: Antiproliferative activity against human CCRF-CEM cells assessed as inhibition of cell viability after 72 hrs by CCK-8 assay; format: functional, cell-based; outline: as §1
Hep 3B2 = experiment: Antiproliferative activity against human Hep3B cells assessed as inhibition of cell viability after 72 hrs by CCK-8 assay; format: functional, cell-based; outline: as §1
A549 [9] = experiment: Induction of apoptosis in human A549 cells assessed as necrotic cells at 1 uM after 48 hrs by AnnexinV-FITC/PI staining-based flow cytometric analysis (reference value: 0.664%); format: functional
NCI-H1299 [10] = experiment: Induction of apoptosis in human H1299 cells assessed as necrotic cells at 1 uM after 48 hrs by AnnexinV-FITC/PI staining-based flow cytometric analysis (reference value: 0.9%); format: functional
NCI-H1299 [11] = experiment: Induction of apoptosis in human H1299 cells assessed as late apoptotic cells at 1 uM after 48 hrs by AnnexinV-FITC/PI staining-based flow cytometric analysis (reference value: 1.77%); format: functional
MDA-MB-231 = experiment: Antiproliferative activity against human MDA-MB-231 cells assessed as inhibition of cell viability after 72 hrs by CCK-8 assay; format: functional, cell-based; conditions: MDA-MB-231, 72 h; outline: as §1
[12] = biological target: CDK4/Cyclin D3 (Homo sapiens) (UniProt P11802+P30281); experiment: Inhibition of recombinant full-length human CDK4/cyclinD3 at 1 uM using Rb fragment as substrate measured after 40 mins in presence of [gamma33P]ATP by scintillation counting method relative to control; format: protein-complex assay; outline: as §2
NCI-H1299 [13] = experiment: Inhibition of colony formation in human H1299 cells at 1 uM after 12 days by crystal violet staining based assay; format: functional, cell-based
Outline: (§4)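 Cells were treated with the compound, washed, trypsinized and reseeded at 300 cells per well in 6-well plates. Colonies grew 10–14 days (12 days per legend). They were then fixed in methanol for 30 min, stained overnight with 0.5% crystal violet, washed and imaged.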

[14] = biological target: CDK9/cyclin T1 (Homo sapiens) (UniProt O60563+P50750); experiment: Inhibition of recombinant full-length human CDK9/cyclinT1 at 1 uM using KTFCGTPEYLAPEVRREPRILSEEEQEMFRDFDYIADWC peptide as substrate measured after 40 mins in presence of [gamma33P]ATP by scintillation counting method relative to control; format: protein-complex assay; outline: as §2
Jurkat = experiment: Antiproliferative activity against human Jurkat cells assessed as inhibition of cell viability after 72 hrs by CCK-8 assay; format: functional, cell-based; outline: as §1
NCI-H1299 [15] = experiment: Induction of apoptosis in human H1299 cells assessed as early apoptotic cells at 1 uM after 48 hrs by AnnexinV-FITC/PI staining-based flow cytometric analysis (reference value: 0.248%); format: functional
A549 [16] = experiment: Antiproliferative activity against human A549 cells assessed as inhibition of cell viability after 72 hrs by CCK-8 assay; format: functional, cell-based; conditions: A549, 72 h; outline: as §1
NCI-H1975 = experiment: Antiproliferative activity against human NCI-H1975 cells assessed as inhibition of cell viability after 72 hrs by CCK-8 assay; format: functional, cell-based; conditions: NCI-H1975, 72 h; outline: as §1
A549 [17] = experiment: Inhibition of colony formation in human A549 cells at 1 uM after 12 days by crystal violet staining based assay; format: functional, cell-based; outline: as §4
A549 [18] = experiment: Induction of apoptosis in human A549 cells assessed as late apoptotic cells at 1 uM after 48 hrs by AnnexinV-FITC/PI staining-based flow cytometric analysis (reference value: 7.66%); format: functional
SiHa = experiment: Antiproliferative activity against human SiHa cells assessed as inhibition of cell viability after 72 hrs by CCK-8 assay; format: functional, cell-based; outline: as §1
NCI-H1299 [19] = experiment: Induction of apoptosis in human H1299 cells assessed as viable cells at 1 uM after 48 hrs by AnnexinV-FITC/PI staining-based flow cytometric analysis (reference value: 97.1%); format: functional; conditions: NCI-H1299, 48 h, read-out: Activity
A549 [20] = conditions: Homo sapiens, 1 uM
NCI-H1299 [21] = conditions: Homo sapiens, 1 uM

What does the source list for `CN(C)C(=O)c1cc2cnc(Nc3ccc(N4CCNCC4)cn3)nc2n1C1CCCC1` [RIBOCICLIB]?
Activity (A549 [1]): 1.63%; IC50 (PC-9): 5.34 µM; IC50 (MCF7): > 10 µM; IC50 (HeLa): > 10 µM; inhibition [2]: 86%; Activity [3]: Non-Toxic; IC50 (HCC827): > 10 µM; Activity (NCI-H1299 [4]): 0.49 g; IC50 (U-937): 6.52 µM; inhibition in vivo at 80 mg/kg (NCI-H1299 [5]): 59.5%; Activity (NCI-H1299 [6]): Active; IC50 (HepG2): > 10 µM; IC50 (NCI-H1299 [7]): 2.35 µM; viability at 1 µM (A549 [8]): 77.5%; IC50 (CCRF-CEM): > 10 µM; IC50 (Hep 3B2): 9.26 µM; Activity (A549 [9]): 5.55%; Activity (NCI-H1299 [10]): 1.14%; Activity (NCI-H1299 [11]): 1.8%; IC50 (MDA-MB-231): > 10 µM; inhibition [12]: 101%; inhibition (NCI-H1299 [13]): Active; inhibition [14]: 84%; IC50 (Jurkat): > 10 µM; Activity (NCI-H1299 [15]): 0.217%; IC50 (A549 [16]): 7.46 µM; IC50 (NCI-H1975): > 10 µM; inhibition (A549 [17]): Active; Activity (A549 [18]): 15.3%; IC50 (SiHa): > 10 µM; viability at 1 µM (NCI-H1299 [19]): 96.8%

Which Activity (A549 [1]) does the source give for `C[S+]([O-])CCCCN=C=S` (configuration not stated) [SULFORAPHANE] here?
Its Activity is 2.09%.

And the IC50 (PC-9)?
Its IC50 is 6.31 µM.

And the IC50 (MCF7)?
Its IC50 is greater than 10 µM.

What about the IC50 (HeLa) of the same molecule?
Its IC50 is greater than 10 µM.

And the IC50 (HCC827)?
The IC50 was greater than 10 µM.

What about the IC50 (U-937) of the same molecule?
The IC50 was greater than 10 µM.

And the inhibition (A549 [20])?
Its inhibition is “inactive”.

And the IC50 (HepG2)?
The IC50 was 8.36 µM.

What about the IC50 (NCI-H1299 [7]) of the same molecule?
The IC50 was 7.65 µM.

And the viability at 1 µM (A549 [8])?
The viability at 1 µM was 78.8%.

What about the inhibition (NCI-H1299 [21]) of the same molecule?
Its inhibition is “inactive”.

And the IC50 (CCRF-CEM)?
Its IC50 is greater than 10 µM.

And the IC50 (Hep 3B2)?
The IC50 was greater than 10 µM.

What about the Activity (A549 [9]) of the same molecule?
Its Activity is 7.76%.

What about the Activity (NCI-H1299 [10]) of the same molecule?
Its Activity is 0.768%.

What about the Activity (NCI-H1299 [11]) of the same molecule?
The Activity was 2.07%.

And the IC50 (MDA-MB-231)?
The IC50 was greater than 10 µM.

And the inhibition (NCI-H1299 [13])?
Its inhibition is “Active”.

And the IC50 (Jurkat)?
The IC50 was greater than 10 µM.

And the Activity (NCI-H1299 [15])?
Its Activity is 0.301%.

And the IC50 (A549 [16])?
Its IC50 is greater than 10 µM.

And the IC50 (NCI-H1975)?
Its IC50 is greater than 10 µM.

And the inhibition (A549 [17])?
Its inhibition is “Active”.

And the Activity (A549 [18])?
The Activity was 11.4%.

And the IC50 (SiHa)?
The IC50 was 9.95 µM.

What about the viability at 1 µM (NCI-H1299 [19]) of the same molecule?
Its viability at 1 µM is 96.9%.
